In the library only some 2.6% were active in any assay of this set; here they are far more common.
FGF22 binding: binders of recombinant human FGF22 by thermal shift; hit rate 1.5% among 340,000; SYPRO orange fluorescence; percent of sucrose octasulfate shift, DMSO zero; Q9HCT0; activity (Tm shift, normalised), % at 9.99 µM; AID 651658;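 active = mean Tm shift, scaled 0 neutral to 100 positive control, at about 1.3% or above, every replicate too, limit read from the data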
SIRT5 block: sirtuin-5 (human) deacylase inhibition | Q9NXA8 | Purified SirT5, succinyl-peptide AMC, trypsin-coupled fluorescence | inhibition, % at 15 µM | hit rate 1.1% among 330,000 | AID 652115; in the data active = inhibition above about 15%
NSD2 inh: inhibitors of human histone methyltransferase NSD2; NSD2 peptide methylation, AlphaScreen, 120 min; O96028; inhibition, % at 12.5 µM; hit rate 0.54% among 310,000; in the data active = inhibition above about 50%
CASP6 VEID inh: inhibitors of human caspase-6; purified caspase-6, Z-VEID-R110 cleavage fluorescence; inhibition, % at 12.5 µM; hit rate 0.53% among 350,000; AID 686996;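 active = mean inhibition across replicates at least about 35%, with every replicate also reaching that limit, limit read from the data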;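 also: 0% = median of neutral control wells and 100% = no fluorescence left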
Target sequence (P55212 24-179 limits assumed): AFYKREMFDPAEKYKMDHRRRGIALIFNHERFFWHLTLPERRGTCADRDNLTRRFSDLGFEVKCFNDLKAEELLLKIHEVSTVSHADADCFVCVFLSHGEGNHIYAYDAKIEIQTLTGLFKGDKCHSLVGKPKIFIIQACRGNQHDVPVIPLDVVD
Target sequence (P55212 194-293 limits assumed): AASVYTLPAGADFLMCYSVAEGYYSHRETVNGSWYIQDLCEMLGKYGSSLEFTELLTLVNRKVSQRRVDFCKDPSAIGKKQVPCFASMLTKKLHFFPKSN
UCH37 inh: blocks the human deubiquitinase UCH37. Q9Y5K5. purified proteasome/UCH37, Ub-AMC cleavage fluorescence. inhibition, % (test concentration not listed). hit rate 0.33% among 330,000;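 active = mean inhibition over replicate wells above about 20%, limit read from the data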;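 also: 0% = compound-free wells with enzyme and 100% = wells lacking proteasome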
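Reagent: Ub-AMC substrate; assay system: Proteasome-associated human UCH37 deubiquitinase; controls: no-proteasome and no-compound wells; read-out: % inhibition of Ub-AMC cleavage fluorescence; timing: 30 min preincubation with enzyme, 25 min cleavage at room temperature; signal: AMC fluorescence from Ub-AMC cleavage, excitation 355 nm, emission 460 nm; buffer or medium: Tris-HCl pH 7.4 plus ovalbumin, ATP-MgCl2, DTT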
Starred values were filed as active, the others as inactive.

For CCN(CC)C(=N)/C(C#N)=N/Nc1ccccc1 the results were FGF22 binding -0.3, SIRT5 block 16.8*, NSD2 inh 5.5 and CASP6 VEID inh -2.1.
CC(C)N(Cc1cn(C)nc1-c1cccc(Cl)c1)Cc1nccn1C was read as FGF22 binding 43.3*, SIRT5 block -6.4, NSD2 inh -2.1 and UCH37 inh 5.1.
For O=C([C@H]1[C@H](CO)[C@H]2Cn3c(cccc3=O)[C@@H]1N2C(=O)c1ccccc1)N1CCCCC1 the results were FGF22 binding 0.0, SIRT5 block 2.4 and CASP6 VEID inh -2.9.
Screening Cc1nnc(NC(=O)CSc2n[nH]c(-c3ccccc3C)n2)s1 returned FGF22 binding -0.2, SIRT5 block -1.8, NSD2 inh 0.0, CASP6 VEID inh 2.1 and UCH37 inh 1.7.
`CC[n+]1c(/C=C/c2ccc(N(C)C)cc2)ccc2ccccc21` gave FGF22 binding 0.2, SIRT5 block 6.7, NSD2 inh 40.5, CASP6 VEID inh 0.1 and UCH37 inh 23.4*.
O=C(CSc1cn(CCNC(=O)c2ccccc2F)c2ccccc12)NCC1CCCO1 (configuration not stated) was read as FGF22 binding -0.1, SIRT5 block -1.8, NSD2 inh 3.7, CASP6 VEID inh -0.8 and UCH37 inh -0.8.
N#CCCN1CCN(S(=O)(=O)c2ccc(C3CCCCC3)cc2)CC1 was read as FGF22 binding 0.0, SIRT5 block 1.2, NSD2 inh -1.6, CASP6 VEID inh -6.8 and UCH37 inh 2.9.
For COc1ccc(S(=O)(=O)N2CCCC(C(=O)NCCN3CCOCC3)C2)cc1C (configuration not stated) the results were FGF22 binding 43.4*, NSD2 inh -1.5, CASP6 VEID inh -3.6 and UCH37 inh -1.6.
NC(=O)c1ccc(N=Cc2ccc([N+](=O)[O-])s2)cc1 was read as FGF22 binding -0.2, SIRT5 block 1.6, NSD2 inh 27.1, CASP6 VEID inh 2.4 and UCH37 inh 61.7*.
For O=S(=O)(c1cccs1)N1CCCCN2[C@H](C1)[C@H](c1ccc(C3=CCCCC3)cc1)[C@@H]2CO the results were FGF22 binding -0.5, SIRT5 block -0.6 and CASP6 VEID inh 0.0.
`Cn1cnc(S(=O)(=O)N2CC[C@@H]3[C@@H](CO)Nc4ccc(-c5cccc(F)c5)cc4[C@@H]32)c1` gave FGF22 binding 0.1, SIRT5 block -1.9 and CASP6 VEID inh -2.7.
Cc1occc1C(=O)N/N=C/C1=C(N2CCOCC2)C(=C/c2ccc(Cl)cc2Cl)/CC1 was read as FGF22 binding 43.2*, NSD2 inh -3.1, CASP6 VEID inh -2.0 and UCH37 inh -34.1.
For O=C(CSc1nc(C2CCCCC2)nc2ccccc12)NCc1ccc2c(c1)OCO2 the results were FGF22 binding 43.6*, SIRT5 block -3.5, NSD2 inh 1.2, CASP6 VEID inh -0.3 and UCH37 inh 2.5.
Screening CCOC(=O)C1=C(C)N=c2sc(=Cc3ccc(OCC(=O)O)cc3)c(=O)n2C1c1ccc(OC)cc1OC (configuration not stated) returned UCH37 inh 9.4.
For COc1ccc2cc(C(N)=O)c(=NNC(=O)c3ccccc3)oc2c1 the results were UCH37 inh -131.5.
For O=C(NCCC1=CCCCC1)C(=O)NCC1OCCCN1S(=O)(=O)c1ccc(F)cc1 (configuration not stated) the results were FGF22 binding 43.6*, SIRT5 block -0.4, NSD2 inh 1.4, CASP6 VEID inh 3.1 and UCH37 inh 2.9.
Screening COc1cccc(NC(=O)N[C@H]2C=C[C@@H](CC(=O)N3CCCCC3)O[C@H]2CO)c1 returned FGF22 binding 0.1, SIRT5 block -1.1 and CASP6 VEID inh 0.5.
For C[C@@H]1CN([C@@H](C)CO)C(=O)c2cc(C#CC(C)(C)O)cnc2O[C@@H]1CN(C)C(=O)CC1CC1 the results were FGF22 binding -0.1, SIRT5 block 4.6 and CASP6 VEID inh -4.4.
Screening CC(C)C(=O)N=c1sc2cc(F)cc(F)c2n1C returned FGF22 binding -0.1, SIRT5 block 17.1*, CASP6 VEID inh 1.0 and UCH37 inh 2.2.
For C[C@@H]1CN([C@@H](C)CO)C(=O)c2c(c3ccccc3n2C)-c2ccccc2CO[C@H]1CN(C)Cc1cccc(C(=O)Nc2ccccc2N)c1 the results were FGF22 binding -0.1, SIRT5 block 17.3* and CASP6 VEID inh 1.3.
Cc1cc(C)nc(/N=C(\N)Nc2ccc(S(=O)(=O)Nc3nccc(C)n3)cc2)n1 was read as FGF22 binding 43.1*, SIRT5 block -0.2, NSD2 inh -1.3, CASP6 VEID inh -0.6 and UCH37 inh 0.9.
For O=C(NCCC1=CCCCC1)C(=O)NCC1OCCCN1S(=O)(=O)c1cc(F)ccc1F (configuration not stated) the results were FGF22 binding -0.2, SIRT5 block -2.4, NSD2 inh -1.6, CASP6 VEID inh 1.0 and UCH37 inh 5.8.
